Source: ChEMBL document CHEMBL3877271, “Antagonizing STAT3 activation with benzo[b]thiophene 1, 1-dioxide based small molecules” (Eur J Med Chem, 2017)
Calls of active or inactive are those of the source. No cut-off for these calls is given here.

Tests used:
[1] = Antiproliferative activity against human MDA-MB-231 cells after 72 hrs by MTT assay; format: functional, cell-based; details: MDA-MB-231, 72 h
In short: (§1)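 Cells in RPMI-1640 with 10% FBS, penicillin/streptomycin, 37 °C, 5% CO₂; seeded 3000-5000 cells/well, left overnight (16 h), then medium replaced with fresh medium holding serial dilutions in triplicate for 72 h. MTT read-out; viability = absorbance of treated/solvent control × 100%. Stattic served as reference.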

[2] = Antiproliferative activity against human A549 cells after 72 hrs by MTT assay; format: functional, cell-based; details: A549, 72 h; in short: as §1
[3] = Antiproliferative activity against human MCF7 cells after 72 hrs by MTT assay; format: functional, cell-based; details: MCF7, 72 h; in short: as §1
[4] = Antiproliferative activity against human HCT116 cells after 72 hrs by MTT assay; format: functional, cell-based; details: HCT-116, 72 h; in short: as §1
[5] = test system: MDA-MB-231; assay: Potency index, ratio of stattic IC50 to compound IC50 for human MDA-MB-231 cells; format: functional
[6] = test system: A549; assay: Potency index, ratio of stattic IC50 to compound IC50 for human A549 cells; format: functional
[7] = test system: MCF7; assay: Potency index, ratio of stattic IC50 to compound IC50 for human MCF7 cells; format: functional
[8] = test system: HCT-116; assay: Potency index, ratio of stattic IC50 to compound IC50 for human HCT116 cells; format: functional
[9] = Antitumor activity against mouse 4T1 cells implanted in ICR mouse assessed as tumor growth inhibition at 1 mg/kg, ip administered once in 4 days for 11 days measured on day 12 relative to control; format: functional; details: 4T1, ip, read-out: TGI
In short: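 Male ICR mice, 5 weeks old, inoculated with 2 × 10⁶ 4T1 cells at the right armpit. At 24 h, randomised into groups of 6 and dosed i.p.; vehicle PBS/DMSO (8:2) daily for 11 days. Killed day 12; tumours weighed; TI% = (1 − mean treated/mean control weight) × 100. Tumour p-STAT3 and STAT3 assessed by western blot.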

[10] = test system: Mus musculus; assay: Toxicity in ICR mouse implanted with mouse 4T1 cells assessed as body weight loss at 1 mg/kg, ip administered once in 4 days for 11 days measured daily during compound dosing; format: organism-based; details: in vivo
In short: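 4T1-bearing male ICR mice (5 weeks, 6/group), dosed i.p. with PBS/DMSO (8:2) vehicle control. Body weight recorded daily. BI% = (1 − mean treated/mean control body weight) × 100.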

[11] = biological target: Signal transducer and activator of transcription 3 (Homo sapiens) (UniProt P40763); assay: Inhibition of STAT3 dimer DNA binding activity in human MDA-MB-231 nuclear extract at 5 uM preincubated for 24 hrs followed by addition of [32P]hSIE by electrophoretic mobility shift assay
Sequence of Signal transducer and activator of transcription 3 (Homo sapiens) (P40763 whole entry): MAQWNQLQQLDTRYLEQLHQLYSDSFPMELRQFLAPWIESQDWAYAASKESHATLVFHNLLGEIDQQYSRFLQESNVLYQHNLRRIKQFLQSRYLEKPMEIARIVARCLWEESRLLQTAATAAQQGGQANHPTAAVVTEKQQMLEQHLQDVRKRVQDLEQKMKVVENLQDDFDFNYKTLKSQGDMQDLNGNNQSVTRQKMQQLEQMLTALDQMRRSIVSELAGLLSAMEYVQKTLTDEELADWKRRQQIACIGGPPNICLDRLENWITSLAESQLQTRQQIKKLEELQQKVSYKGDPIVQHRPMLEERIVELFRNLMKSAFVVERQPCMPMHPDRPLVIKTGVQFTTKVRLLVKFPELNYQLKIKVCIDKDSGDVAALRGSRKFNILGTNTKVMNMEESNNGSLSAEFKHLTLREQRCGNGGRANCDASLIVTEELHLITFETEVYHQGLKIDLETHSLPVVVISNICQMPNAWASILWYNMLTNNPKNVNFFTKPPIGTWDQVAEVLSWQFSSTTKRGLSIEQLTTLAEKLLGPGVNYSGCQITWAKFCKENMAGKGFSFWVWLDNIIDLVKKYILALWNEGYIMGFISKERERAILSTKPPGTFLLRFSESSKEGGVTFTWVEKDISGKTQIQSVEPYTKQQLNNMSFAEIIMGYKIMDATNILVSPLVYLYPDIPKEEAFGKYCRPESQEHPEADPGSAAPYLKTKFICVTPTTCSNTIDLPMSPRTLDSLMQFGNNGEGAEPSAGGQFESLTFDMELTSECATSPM
In short: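 Cells treated 24 h in fresh growth medium. Nuclear extracts of equal total protein incubated with ³²P-labelled hSIE oligonucleotide probe and resolved by EMSA; Stattic 5 µM as comparator.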

| inhibition [11] | Structure (SMILES) | IC50 [1] [nM] | IC50 [2] [nM] | IC50 [3] [nM] | IC50 [4] [nM] | Ratio IC50 [5] | Ratio IC50 [6] | Ratio IC50 [7] | Ratio IC50 [8] | inhibition in vivo at 1 mg/kg [9] [%] | Activity [10] |
| --- | --- | --- | --- | --- | --- | --- | --- | --- | --- | --- | --- |
|  | COc1ccc(Nc2cccc3c2S(=O)(=O)C=C3)cc1 | 1040 | 2590 | 940 | 1990 |  |  |  |  |  |  |
|  | O=S1(=O)C=Cc2cccc(Nc3cccc(F)c3)c21 | 1910 | 2550 | 1120 | 1220 |  |  |  |  |  |  |
|  | O=S1(=O)C=Cc2cccc(Nc3ccc(Cl)cc3)c21 | 1210 | 1040 | 680 | 260 | 1.4 - 7.2 | 1.4 - 7.2 | 1.4 - 7.2 | 1.4 - 7.2 |  |  |
|  | Cc1ccc(Nc2cccc3c2S(=O)(=O)C=C3)cc1 | 1560 | 2680 | 1890 | 4000 |  |  |  |  |  |  |
|  | O=S1(=O)C=Cc2ccc(Nc3ccc(Cl)cc3)cc21 | 6720 | 2300 | 2670 | 4440 |  |  |  |  |  |  |
|  | O=S1(=O)C=Cc2cccc(Nc3cc(C(F)(F)F)cc(C(F)(F)F)c3)c21 | 3120 | 3840 | 5110 | 3600 |  |  |  |  |  |  |
|  | COc1cccc2c1C(=O)c1c(O)c3c(c(O)c1C2=O)C[C@@](O)(C(=O)CO)C[C@@H]3O[C@H]1C[C@H](N)[C@H](O)[C@H](C)O1 [DOXORUBICIN] |  |  |  |  |  |  |  |  | 67 | Toxic |
|  | Cc1cc(C)cc(Nc2cccc3c2S(=O)(=O)C=C3)c1 | 3120 | 4800 | 8800 | > 10000 |  |  |  |  |  |  |
|  | O=S1(=O)C=Cc2ccc(Nc3ccc(C(F)(F)F)cc3)cc21 | 1300 | 1140 | 1270 | 1340 |  |  |  |  |  |  |
|  | O=S1(=O)C=Cc2cccc(Nc3ccccc3C(F)(F)F)c21 | 3900 | 4120 | 8100 | 5950 |  |  |  |  |  |  |
|  | COc1cc(Nc2cccc3c2S(=O)(=O)C=C3)cc(OC)c1OC | 990 | 950 | 930 | 1150 |  |  |  |  |  |  |
|  | N#Cc1cccc(Nc2ccc3c(c2)S(=O)(=O)C=C3)c1 | > 10000 | > 10000 | > 10000 | > 10000 |  |  |  |  |  |  |
|  | COc1cc(Nc2ccc3c(c2)S(=O)(=O)C=C3)cc(OC)c1OC | 1430 | 1880 | 2230 | 1420 |  |  |  |  |  |  |
|  | O=S1(=O)C=Cc2cccc(Nc3c(F)c(F)c(F)c(F)c3F)c21 | 4460 | 3480 | 2300 | 3370 |  |  |  |  |  |  |
|  | O=S1(=O)C=Cc2cccc(Nc3ccc(F)c(F)c3)c21 | 1890 | 2500 | 950 | 680 |  |  |  |  |  |  |
|  | O=S1(=O)C=Cc2ccc(Nc3cccc(OC(F)(F)F)c3)cc21 | 2080 | 1370 | 2020 | 1980 |  |  |  |  |  |  |
|  | COc1ccccc1Nc1cccc2c1S(=O)(=O)C=C2 | 2400 | 2590 | 5100 | 5000 |  |  |  |  |  |  |
|  | O=S1(=O)C=Cc2cccc(Nc3ccc(Cl)c(Cl)c3)c21 | 1360 | 660 | 570 | 680 |  |  |  |  |  |  |
|  | O=S1(=O)C=Cc2cccc(Nc3ccc(C(F)(F)F)cc3)c21 | 1200 | 2440 | 1820 | 1440 |  |  |  |  |  |  |
|  | O=S1(=O)C=Cc2ccc(Nc3cccc(C(F)(F)F)c3)cc21 | 1310 | 1440 | 2500 | 1370 |  |  |  |  |  |  |
| Active | O=[N+]([O-])c1ccc2c(c1)S(=O)(=O)C=C2 | 1680 | 4400 | 2360 | 1080 |  |  |  |  |  |  |
|  | O=S1(=O)C=Cc2ccc(Nc3ccc(Cl)c(Cl)c3)cc21 | 890 | 3320 | 2230 | 2470 |  |  |  |  |  |  |
|  | O=S1(=O)C=Cc2ccc(Nc3ccc(F)c(F)c3)cc21 | 3050 | 1550 | 2610 | 3020 |  |  |  |  |  |  |
|  | COc1ccc(Nc2ccc3c(c2)S(=O)(=O)C=C3)cc1 | 1400 | 1220 | 1210 | 1170 |  |  |  |  |  |  |
|  | O=S1(=O)C=Cc2cccc(Nc3ccc(OC(F)(F)F)cc3)c21 | 2100 | 1570 | 2690 | 2380 |  |  |  |  |  |  |
